Measurements from different studies.
Lines come from different studies, so protocols differ.
Target: Cyclin-dependent kinase 18 (CDK18, Homo sapiens, UniProt Q07002)

CNC(=O)Nc1ccc2c(c1)[C@@]1(CC2)OC(=O)N(CC(=O)N(Cc2ccc(F)cc2)[C@@H](C)C(F)(F)F)C1=O  remaining binding (cell-free assay; competition with immobilised ligand; 1 µM): 100%
O=C(c1ccc(Nc2ncc(Cl)c(-c3ccc(Cl)s3)n2)cc1)N1CCC(N2CCCC2)CC1  remaining binding (binding; competition with immobilised ligand; 1 µM): 43%
COc1ccnn2ncc(-c3ccnc(N(C)C)n3)c12  remaining binding (binding; 1 µM): 100%
O=C(NCCCN1CCOCC1)c1ccc(Nc2ncc(Cl)c(-c3ccc(Cl)s3)n2)cc1  remaining binding (binding; competition with immobilised ligand; 1 µM): 70%
CN(C)C(=O)Cn1cc(-c2nc(C3(c4ccc(-c5cnc(N)nc5)cc4)CC3)no2)cn1  remaining binding (cell-free assay; competition with immobilised ligand; 1 µM): 83%
C[C@H]1CCN(c2nccc(-c3cnn4ncccc34)n2)C1  remaining binding (binding; 1 µM): 100%
COc1cnc(Nc2cccc(S(N)(=O)=O)c2)nc1N1CCN(c2ccccc2)CC1  remaining binding (binding; competition with immobilised ligand; 1 µM): 98%
c1cnn2ncc(-c3ccnc(N4CCC45COC5)n3)c2c1  remaining binding (binding; 1 µM): 98%
CC1=C(C#N)[C@@H](c2ccc3[nH]nc(C)c3c2)C(C#N)=C(c2ccc(Cl)cc2)N1  remaining binding (cell-free assay; competition with immobilised ligand; 1 µM): 100%
O=C(NCCCN1CCOCC1)c1ccc(Nc2nccc(-c3cc4ccccc4s3)n2)cc1  remaining binding (binding; competition with immobilised ligand; 1 µM): 99%
CN1CCN(c2ccc(Nc3nccc(-c4ccccc4)n3)cc2C(F)(F)F)CC1  remaining binding (binding; 10 µM): 23%
F[C@@H]1CCN(c2nccc(-c3cnn4ncccc34)n2)C1  remaining binding (binding; 1 µM): 86%
FC(F)(F)Oc1cccc(-c2cnc3ccc(-c4ccncc4)nn23)c1  remaining binding (cell-free assay; competition with immobilised ligand; 5 µM): 46%
NS(=O)(=O)c1cc(NC(=O)Cc2ccccc2)ccc1Oc1cccc(Cl)c1  remaining binding (cell-free assay; competition with immobilised ligand; 1 µM): 100%
N[C@H]1CCN(c2nccc(-c3cnn4ncccc34)n2)C1  remaining binding (binding; 1 µM): 100%
CCN1CCN(Cc2ccc(C(=O)Nc3ccc(C)c(Oc4ccc5c(c4)CC(=O)N5)c3)cc2C(F)(F)F)CC1  remaining binding (binding; competition with immobilised ligand; 1 µM): 100%
C[C@@H](c1ccc(-n2cnc3c(N)ncnc32)cc1)N1CCc2nn(C)c(Cc3ccccc3)c2C1=O  remaining binding (binding; competition with immobilised ligand; 0.1 µM): 100%
CN(CCCC(F)(F)F)c1nccc(-c2cnn3ncccc23)n1  remaining binding (binding; 1 µM): 52%
CN(C)c1ncnc(-c2ccc3nc(Nc4cc(CN5CCN(C(=O)CC(F)(F)F)CC5)ccn4)[nH]c3c2)c1Cl  remaining binding (cell-free assay; competition with immobilised ligand; 1 µM): 100%
COc1ncc2cc3ccccc3nc2c1C#N  remaining binding (cell-free assay; competition with immobilised ligand; 5 µM): 90%
CCC(=N\O)/C(C)=C/c1ccc(F)cc1  remaining binding (cell-free assay; competition with immobilised ligand; 1 µM): 89%
O=C(Nc1c[nH]nc1C(=O)NC1CCNCC1)c1cc(F)cc(F)c1  remaining binding (binding; competition with immobilised ligand; 1 µM): 78%
